Measured values pooled from the literature.
Target: Dual specificity protein kinase CLK3 (CLK3, Homo sapiens, UniProt P49761)

| SMILES | assay | conditions | quantity | result |
| --- | --- | --- | --- | --- |
| CCN(CC)c1ccc(C2=NNC(=O)CC2C)cc1[N+](=O)[O-] (stereo not drawn) | enzyme activity, inhibitor | 10 µM | remaining activity | 85% |
| Cc1cnc(NC2CCOCC2)nc1-n1cnc(C(=O)NC(CN)c2cc(F)cc(Cl)c2)c1 (stereo not drawn) | enzyme activity, inhibitor, radiometric | 1 µM | remaining activity | 99% |
| O=C(Nc1cnn(-c2csc(C(=O)NC3COC3)c2)c1)Nc1ccccc1Cl | enzyme activity, inhibitor | 5 µM | remaining activity | 120% |
| O=C(O)[C@@H]1[C@@H](Cn2nnc3ccccc3c2=O)CC[C@H]1C(=O)c1ccc(OCCC2CCOCC2)cc1 | cell-free assay, competition with immobilised ligand | 1 µM | remaining binding | 91% |
| Nc1ncnc2occ(-c3ccc(NC(=O)Nc4cc(C(F)(F)F)ccc4F)cc3)c12 | cell-free assay, inhibitor | 20 µM | remaining signal | 54% |
| Cc1nccc(COC(=O)N2C[C@@H]3[C@@H](CNC(=O)c4ccc5[nH]nnc5c4)[C@@H]3C2)n1 | cell-free assay, competition with immobilised ligand | 1 µM | remaining binding | 90% |
| O=C1Nc2ccc(Cl)cc2C1=Cc1cc(Cl)c(O)c(Cl)c1 | cell-free assay | 0.5 µM | remaining signal | 90.9% |
| CC(C)(C)c1nc2c(s1)c1nc(N)ncc1c1ccc(NS(=O)(=O)c3c(F)cccc3F)c(F)c12 | enzyme activity, inhibitor, radiometric | 1 µM | remaining activity | 82% |
| O=C1NC(=O)c2cc(Nc3ccc(F)cc3)c(Nc3ccc(F)cc3)cc21 | cell-free assay | 0.5 µM | remaining signal | 93.7% |
| C[C@@]1(Cc2ccc(C#N)cc2)C(=O)N(c2cc(Cl)cc(Cl)c2)c2ncc(C(=O)NC3(c4nc(C5CCC5)no4)CC3)n21 | cell-free assay, competition with immobilised ligand | 1 µM | remaining binding | 100% |
| COc1cc2c(N3CCN(C(=O)Nc4ccc(OC(C)C)cc4)CC3)ncnc2cc1OCCCN1CCCCC1 | cell-free assay | 0.5 µM | remaining signal | 93.4% |
| CC/C(=N\NC(=O)NCc1cccc(O)c1)c1ccc(O)c(C)c1O | enzyme activity, inhibitor | 0.1 µM | inhibition | -1.4% |
| C[C@@H]1CN(c2cc(-c3nn(C)c4ccc(OC5(C)CC5)cc34)ncn2)C[C@H](C)O1 | cell-free assay, competition with immobilised ligand | 1 µM | remaining binding | 98% |
| CCOc1cc(-c2nncn2C)ccc1Nc1ncc2cc(C)nc(NCC(C)(C)C)c2n1 | enzyme activity, inhibitor, FRET | 1 µM | inhibition | < 15% |
| Nc1cnc(N2CCc3cc(S(=O)(=O)Nc4c(F)cc(Cl)cc4F)cc(N4CCCC4=O)c32)nc1 | cell-free assay, competition with immobilised ligand | 1 µM | remaining binding | 74% |
| CCN(CC)CCNC(=O)c1c(C)[nH]c(/C=C2\C(=O)Nc3ccc(F)cc32)c1C | enzyme activity, inhibitor | 10 µM | inhibition | 23% |
| CC(C)(O)[C@H]1CC[C@H](Nc2ccc3ncc(-c4cccc(C(F)(F)F)c4)n3n2)CC1 | enzyme activity, inhibitor | 1 µM | remaining activity | 59.3% |
| CCCS(=O)(=O)Nc1ccc(F)c(C(=O)c2c[nH]c3ncc(-c4ccc(Cl)cc4)cc23)c1F | enzyme activity, inhibitor | 1 µM | inhibition | < 10% |
| N#CC1c2c([nH]c3c(Cl)c(Cl)ccc23)C(=O)NC12CCCCC2 (racemic) | thermal stability, DSF | 10 µM | ΔTm | 2.1 °C |
| O=C(N[C@H]1CCCCC/C=C\C2C[C@@]2(C(=O)O)NC(=O)[C@@H]2C[C@@H](Oc3ccncc3)CN2C1=O)OC1CCCC1 (stereo partly drawn) | binding, competition with immobilised ligand | 1 µM | remaining binding | 93% |
| Clc1ccc(Nc2nnc(Cc3ccncc3)c3ccccc23)cc1 | cell-free assay | 0.5 µM | remaining signal | 105% |
| Cc1ccc(Nc2nccc(N(C)c3ccc4c(C)n(C)nc4c3)n2)cc1S(N)(=O)=O | enzyme activity, inhibitor | 0.3 µM | inhibition | 2% |
| N#CCCc1ccc2c(c1)-c1[nH]c3ccc([N+](=O)[O-])cc3c1CC(=O)N2 | cell-free assay | 0.5 µM | remaining signal | 108% |
| CCC(=N\O)/C(C)=C/c1ccc(F)cc1 | cell-free assay, competition with immobilised ligand | 1 µM | remaining binding | 73% |
| Cn1c2c(c3ccc(Cl)c(Cl)c31)C(C#N)C(C)(C)NC2=O (stereo not drawn) | thermal stability, DSF | 10 µM | ΔTm | 1.9 °C |
| COc1cc2ncnc(Nc3ccc(Oc4ccccc4)c(C)c3C)c2cc1OC | enzyme activity, inhibitor | 1 µM | inhibition | -3% |
| Cn1c2c(c3ccc(Cl)c(Cl)c31)C(C#N)C1(CCCCC1)NC2=O (racemic) | thermal stability, DSF | 10 µM | ΔTm | 0.4 °C |
| CNC(=O)c1cc(Oc2ccc(NC(=O)Nc3ccc(Cl)c(C(F)(F)F)c3)cc2)ccn1 | enzyme activity, inhibitor | 0.3 µM | inhibition | -1% |
| CCS(=O)(=O)c1cc2cc(C[C@](O)(CC(C)(C)c3ccc(F)cc3C(N)=O)C(F)(F)F)[nH]c2cn1 | cell-free assay, competition with immobilised ligand | 1 µM | remaining binding | 100% |
| Cn1c2c(Cl)c(Cl)ccc2c2cc(N)[nH]c(=O)c21 | thermal stability, DSF | 10 µM | ΔTm | 0.6 °C |
